Experimental data as given in article PMC6828556 (Biochemical pharmacology, 2017).

Legend:
[1] = target: T1, 11β-HSD2 (Homo sapiens, UniProt P80365); assay: 11β-HSD2 activity in lysates of HEK-293 cells stably expressing human 11β-HSD2; assay type: biochemical
T1 sequence (P80365 1-405): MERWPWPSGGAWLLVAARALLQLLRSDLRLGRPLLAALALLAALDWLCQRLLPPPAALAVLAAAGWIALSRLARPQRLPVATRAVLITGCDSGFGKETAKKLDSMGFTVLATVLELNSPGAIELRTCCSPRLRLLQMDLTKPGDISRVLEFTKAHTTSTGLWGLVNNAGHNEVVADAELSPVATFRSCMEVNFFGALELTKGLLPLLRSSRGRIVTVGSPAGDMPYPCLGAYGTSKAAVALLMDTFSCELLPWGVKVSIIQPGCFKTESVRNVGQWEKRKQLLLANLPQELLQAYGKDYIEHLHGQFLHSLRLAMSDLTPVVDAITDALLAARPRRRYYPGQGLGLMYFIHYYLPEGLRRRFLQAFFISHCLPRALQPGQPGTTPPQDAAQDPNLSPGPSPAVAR
In short: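 Reactions were stopped with excess unlabeled cortisone/cortisol, giving about 20–25% conversion. Products were separated by TLC (chloroform:methanol 9:1) and counted by scintillation. Activity was normalized to vehicle; mean ± SD, ≥3 independent experiments.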

[2] = target: T1, 11β-HSD2; assay: 11β-HSD2 activity in intact SW-620 cells; assay type: cell-based
In short: (§1)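 Cells were grown in DMEM with 10% FBS (SW-620 passages 11–15, MCF-7 passages 19–27) and seeded at 100 000 (SW-620) or 50 000 (MCF-7) per well. After 24 h, medium was replaced by steroid- and serum-free DMEM with vehicle or inhibitor plus radiolabeled cortisol (10 nCi; 50 nM final). Incubation was at 37°C for 4 h (SW-620) or 5 h (MCF-7). Conversion was read by TLC and scintillation counting.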

[3] = target: T1, 11β-HSD2; assay: 11β-HSD2 activity in intact MCF-7 cells; assay type: cell-based
In short: as §1

[4] = cited from earlier work
[5] = target: T1, 11β-HSD2; assay type: biochemical; conditions: preincubation 0, 5, 20 min at 4°C or 10 min followed by dilution
In short: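 Lysates of HEK-293 cells expressing human 11β-HSD2 were preincubated with test compound for 0, 5 or 20 min at 4°C before activity measurement. Alternatively, lysates were preincubated 10 min with compound, then diluted 1:2 or 1:4 before measuring 11β-HSD2 activity (radiolabeled cortisol, NAD+, TLC/scintillation). Data were normalized to DMSO control; mean ± SD, ≥3 independent experiments.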

[6] = target: T2, human 17β-HSD1 (Homo sapiens, UniProt P14061); assay: 17β-HSD1 activity in lysates of transiently transfected HEK-293 cells; assay type: biochemical; conditions: HEK-293 lysates, 200 nM estrone; data not shown
T2 sequence (P14061 1-328): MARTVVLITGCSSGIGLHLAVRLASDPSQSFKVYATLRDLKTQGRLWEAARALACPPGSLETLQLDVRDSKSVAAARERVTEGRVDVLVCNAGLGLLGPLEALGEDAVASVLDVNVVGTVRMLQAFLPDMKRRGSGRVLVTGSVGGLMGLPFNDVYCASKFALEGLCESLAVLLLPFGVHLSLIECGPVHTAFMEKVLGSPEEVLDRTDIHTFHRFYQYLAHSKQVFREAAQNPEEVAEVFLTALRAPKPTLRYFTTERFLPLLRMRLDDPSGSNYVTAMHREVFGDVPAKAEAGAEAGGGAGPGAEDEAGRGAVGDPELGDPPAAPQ
In short: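 Lysates of HEK-293 cells transiently expressing human 17β-HSD1 were incubated for 10 min at 37°C with 200 nM estrone (containing 50 nCi [2,4,6,7-3H]-estrone), 500 μM NADPH and test compound or DMSO vehicle. Steroids were separated by TLC, and substrate conversion was measured by scintillation counting. Activity was normalized to the vehicle control. Data are mean ± SD from at least three independent experiments.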

[7] = target: human 11β-HSD1 (Homo sapiens, UniProt P28845); assay type: biochemical; conditions: HEK-293 lysates, recombinant human enzyme
In short: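 Lysates of HEK-293 cells stably co-expressing human 11β-HSD1 and H6PDH (HHH7 clone) were incubated 10 min at 37°C with 200 nM radiolabeled cortisone, 500 μM NADPH and test compound or DMSO vehicle (max 0.1%). Reactions were stopped with excess unlabeled cortisone/cortisol, giving about 20–25% conversion. Steroids were separated by TLC (chloroform:methanol 9:1) and counted by scintillation. Activity was normalized to vehicle; mean ± SD, ≥3 independent experiments. IC50 was skipped when residual activity at 20 μM exceeded 40%.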

[8] = target: T3, human 17β-HSD2 (Homo sapiens, UniProt P37059); assay: 17β-HSD2 activity in lysates of transiently transfected HEK-293 cells; assay type: biochemical; conditions: HEK-293 lysates, 200 nM estradiol; data not shown
T3 sequence (P37059 1-387): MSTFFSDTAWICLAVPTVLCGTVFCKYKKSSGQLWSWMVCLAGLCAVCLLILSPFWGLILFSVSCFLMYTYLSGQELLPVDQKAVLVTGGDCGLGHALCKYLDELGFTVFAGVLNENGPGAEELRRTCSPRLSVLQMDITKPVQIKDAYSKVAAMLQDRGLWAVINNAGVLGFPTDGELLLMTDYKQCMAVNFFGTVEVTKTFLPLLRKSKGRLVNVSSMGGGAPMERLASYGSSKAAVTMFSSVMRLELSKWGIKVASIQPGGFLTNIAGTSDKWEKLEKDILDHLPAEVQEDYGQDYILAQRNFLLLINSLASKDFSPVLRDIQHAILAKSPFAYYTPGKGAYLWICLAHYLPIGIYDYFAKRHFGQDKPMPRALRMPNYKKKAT
In short: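 Lysates of HEK-293 cells transiently expressing human 17β-HSD2 were incubated for 10 min at 37°C with 200 nM estradiol (containing 50 nCi [2,4,6,7-3H]-estradiol), 500 μM NAD+ and test compound or DMSO vehicle. Steroids were separated by TLC, with conversion quantified by scintillation counting. Results were normalized to the vehicle control. Data are mean ± SD from at least three independent experiments.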

[9] = first trimester exposure, 229 women, 50-800 mg daily, prospective cohort; cited from earlier work

Chain of human 11β-HSD1 (P28845 whole entry): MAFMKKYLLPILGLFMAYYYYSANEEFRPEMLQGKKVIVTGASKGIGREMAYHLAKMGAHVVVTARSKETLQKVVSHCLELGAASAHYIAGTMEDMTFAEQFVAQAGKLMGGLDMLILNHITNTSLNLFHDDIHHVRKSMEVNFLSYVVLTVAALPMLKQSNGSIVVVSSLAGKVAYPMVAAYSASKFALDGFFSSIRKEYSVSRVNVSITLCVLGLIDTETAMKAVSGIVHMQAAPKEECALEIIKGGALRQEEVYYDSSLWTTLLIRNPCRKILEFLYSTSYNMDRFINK

CCC(C)n1ncn(-c2ccc(N3CCN(c4ccc(OCC5COC(Cn6cncn6)(c6ccc(Cl)cc6Cl)O5)cc4)CC3)cc2)c1=O (stereo not drawn) [itraconazole]
IC50 [1]: 139 ± 14 nM
IC25 for 11β-HSD2 ([1]; as determined in HEK-293 cell lysates): 78 nM
IC50 [2]: 1070 ± 290 nM
IC50 [3]: 1190 ± 240 nM
concentration in fat tissue relative to plasma ([4]; fat tissue): approximately 17 fold
duration of treatment needed to reach plasma steady-state levels ([4]; human plasma): 15 days
concentration in lung, liver, muscle and kidney relative to plasma ([4]; lung, liver, muscle and kidney): 2-3 fold
irreversible 11β-HSD2 inhibition [5]: excluded
inhibition of 17β-HSD1 activity [6]: None of the compounds inhibited 17β-HSD1 or 17β-HSD2 activity
activity against 11β-HSD1 (in words) [7]: inactivity towards 11β-HSD1
inhibition of 17β-HSD2 activity [8]: None of the compounds inhibited 17β-HSD1 or 17β-HSD2 activity
rate of malformations compared to the control [9]: no difference
